Experimental data published in ChEMBL document CHEMBL2384967, “Benzimidazole-based antibacterial agents against Francisella tularensis” (Bioorg Med Chem, 2013).
Converted amounts (≈) assume the structure as drawn.

Experiments:
[1] = system: Francisella tularensis; assay: Antibacterial activity against Francisella tularensis LVS at 1 ug/ml by Microplate Alamar Blue assay; type: functional; details: read-out: GI
[2] = system: Francisella tularensis; assay: Antibacterial activity against Francisella tularensis LVS after 18 hrs by Microplate Alamar Blue assay; type: functional
[3] = system: Vero; assay: Cytotoxicity against african green monkey vero cells after 3 days; type: cell-based; details: Chlorocebus sabaeus, 72 h
Procedure, shortened: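 Vero cells grown in L15 medium without CO2, 1.25×10^5 per well. Triplicate 2-fold drug dilutions from 200 µg/mL, with resazurin at a final 25 µg/mL, for 3 days at 37 °C. LD is the lowest concentration that inhibits growth, with no resazurin reduction.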

[4] = system: Francisella tularensis; assay: Antibacterial activity against Francisella tularensis LVS at 0.2 ug/ml by Microplate Alamar Blue assay; type: functional; details: read-out: GI
[5] = system: Francisella tularensis; assay: Antibacterial activity against Francisella tularensis LVS infected in mouse RAW 264.7 macrophages after 18 hrs; type: functional
[6] = system: Francisella tularensis; assay: Antibacterial activity against Francisella tularensis LVS infected in mouse RAW 264.7 macrophages assessed as log reduction in CFU at 2 to 50 ug/ml after 18 hrs relative to control; type: functional

| Compound | inhibition of growth at 1 µg/mL [1] | MIC90 [2] | IC50 [3] | inhibition of growth at 0.2 µg/mL [4] | Activity [5] | FC [6] |
| --- | --- | --- | --- | --- | --- | --- |
| CCOC(=O)Nc1cc(NC(=O)C2CCCC2)c2[nH]c(-c3ccc(Br)cc3)nc2c1 | > 90% | 0.75 µg/mL (≈ 1.59 µM) | > 200 µg/mL | – | – | – |
| CCOC(=O)Nc1cc(NC(=O)c2ccccc2OC)c2[nH]c(-c3ccc(Br)cc3)nc2c1 | > 90% | 1.4 µg/mL (≈ 2.75 µM) | > 200 µg/mL | – | – | – |
| CCN(CC)c1cc2[nH]c(-c3ccccc3)nc2cc1NC(=O)c1ccc(C)cc1 | > 90% | 12.9 µg/mL (≈ 32.4 µM) | > 200 µg/mL | 40% | – | – |
| O=C(Nc1cc2nc(-c3ccco3)[nH]c2cc1N1CCCCC1)c1cccc2ccccc12 | > 90% | 2.4 µg/mL (≈ 5.5 µM) | > 200 µg/mL | – | Dose-dependent effect | 2 |
| O=C(Nc1cc2nc(-c3cccs3)[nH]c2cc1N1CCCCC1)OCc1ccccc1 | > 90% | 0.98 µg/mL (≈ 2.27 µM) | > 200 µg/mL | – | Dose-dependent effect | 2 |
| CC(C)(C)OC(=O)Nc1cc(NC(=O)OCc2ccccc2)c2[nH]c(-c3ccccc3)nc2c1 | > 90% | 0.35 µg/mL (≈ 0.763 µM) | > 200 µg/mL | – | – | – |
| CCOC(=O)Nc1cc(NC(=O)c2ccccc2)c2[nH]c(-c3ccc(C(=O)OC)cc3)nc2c1 | > 90% | – | 650 µg/mL (≈ 1420 µM) | 40% | – | – |
| O=C(Nc1cc2nc(C3CCCCC3)[nH]c2cc1N1CCCC1)C1CC1 | > 90% | 2.1 µg/mL (≈ 5.96 µM) | > 200 µg/mL | – | – | – |
| CCN(CC)c1cc2[nH]c(-c3ccc(C)cc3)nc2cc1NC(=O)C1CCC1 | > 90% | 1.16 µg/mL (≈ 3.08 µM) | > 200 µg/mL | 40% | – | – |
| CCOC(=O)Nc1cc(N)c2[nH]c(-c3ccc(Br)cc3)nc2c1 | > 90% | 2.99 µg/mL (≈ 7.97 µM) | > 200 µg/mL | – | – | – |
| CCN(CC)c1cc2[nH]c(-c3ccc(F)cc3)nc2cc1NC(=O)C1CCC1 | > 90% | 4.84 µg/mL (≈ 12.7 µM) | > 200 µg/mL | – | – | – |
| CCOC(=O)Nc1cc(NC(=O)c2ccc(F)cc2)c2[nH]c(-c3ccco3)nc2c1 | > 90% | 2.8 µg/mL (≈ 6.86 µM) | > 200 µg/mL | 40% | – | – |
| CCOC(=O)Nc1cc(NC(=O)c2ccc(OC)cc2)c2[nH]c(-c3ccc(C(=O)OC)cc3)nc2c1 | > 90% | – | > 200 µg/mL | 40% | – | – |
| CCN(CC)c1cc2[nH]c(-c3ccccc3OC)nc2cc1NC(=O)C1CCC1 | > 90% | 7.59 µg/mL (≈ 19.3 µM) | > 200 µg/mL | – | – | – |
| CCOC(=O)Nc1cc(N)c2[nH]c(-c3cc(C)cc(C)c3)nc2c1 | > 90% | 4.33 µg/mL (≈ 13.3 µM) | > 200 µg/mL | – | – | – |
| CCOC(=O)Nc1cc(NC(=O)c2ccccc2)c2[nH]c(-c3ccco3)nc2c1 | > 90% | 3.8 µg/mL (≈ 9.73 µM) | > 200 µg/mL | 40% | – | – |
| COc1ccccc1C(=O)Nc1cc2nc(-c3cccs3)[nH]c2cc1N1CCCCC1 | > 90% | 1.6 µg/mL (≈ 3.7 µM) | > 200 µg/mL | – | – | – |
| CN(C)CCN(C)c1cc2[nH]c(C3CCCCC3)nc2cc1NS(=O)(=O)c1ccccc1 | > 90% | 48.6 µg/mL (≈ 107 µM) | > 200 µg/mL | – | – | – |
| CCOC(=O)Nc1cc(NC(=O)c2ccccc2)c2[nH]c(-c3ccc(Br)cc3)nc2c1 | > 90% | 0.48 µg/mL (≈ 1 µM) | > 200 µg/mL | – | – | – |
| CCN(CC)c1cc2[nH]c(-c3ccccc3OC)nc2cc1NC(=O)c1ccccc1OC | > 90% | 4.85 µg/mL (≈ 10.9 µM) | > 200 µg/mL | – | – | – |
| CCOC(=O)Nc1cc(NC(=O)C2CCCCC2)c2[nH]c(-c3ccc(C(=O)OC)cc3)nc2c1 | > 90% | 1.5 µg/mL (≈ 3.23 µM) | > 200 µg/mL | 40% | – | – |
| CCN(CCN(C)C)c1cc2[nH]c(C3CCCCC3)nc2cc1NS(=O)(=O)c1ccccc1 | > 90% | 35.8 µg/mL (≈ 76.2 µM) | > 200 µg/mL | – | – | – |
| COc1ccccc1C(=O)Nc1cc2nc(-c3ccco3)[nH]c2cc1N1CCCCC1 | > 90% | 2.1 µg/mL (≈ 5.04 µM) | > 200 µg/mL | – | Dose-dependent effect | 2 |
